# Laboratory results from publication PMC5069309 (Clinical Pharmacokinetics, 2016).
# Where two headings read alike, the source gives them in different places.
# Assays:
# [1] = type: in vivo; details: human, plasma, sc
# Method in brief: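 Type 1 diabetic subjects dosed sc once daily for 4 weeks, from 0.6 mg/day rising 0.6 mg weekly to 0.6, 1.2 or 1.8 mg. Plasma taken pre-dose and 2–60 h after the final steady-state dose; sandwich ELISA with N- and C-terminal monoclonals, LLOQ 30 pmol/L. Non-compartmental: trapezoidal AUC, observed Cmax/tmax, CL/F = dose/AUC0–24 h, Vz/F = (CL/F)/λz.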
# [2] = cited from earlier work
smiles,measurement,setting,value
"CCCCCCCCCCCCCCCC(=O)N[C@@H](CCC(=O)NCCCC[C@H](NC(=O)[C@H](C)NC(=O)[C@H](C)NC(=O)[C@H](CCC(N)=O)NC(=O)CNC(=O)[C@H](CCC(=O)O)NC(=O)[C@H](CC(C)C)NC(=O)[C@H](Cc1ccc(O)cc1)NC(=O)[C@H](CO)NC(=O)[C@H](CO)NC(=O)[C@@H](NC(=O)[C@H](CC(=O)O)NC(=O)[C@H](CO)NC(=O)[C@@H](NC(=O)[C@H](Cc1ccccc1)NC(=O)[C@@H](NC(=O)CNC(=O)[C@H](CCC(=O)O)NC(=O)[C@H](C)NC(=O)[C@@H](N)Cc1cnc[nH]1)[C@@H](C)O)[C@@H](C)O)C(C)C)C(=O)N[C@@H](CCC(=O)O)C(=O)N[C@@H](Cc1ccccc1)C(=O)N[C@H](C(=O)N[C@@H](C)C(=O)N[C@@H](Cc1c[nH]c2ccccc12)C(=O)N[C@@H](CC(C)C)C(=O)N[C@H](C(=O)N[C@@H](CCCNC(=N)N)C(=O)NCC(=O)N[C@@H](CCCNC(=N)N)C(=O)NCC(=O)O)C(C)C)[C@@H](C)CC)C(=O)O [Liraglutide, liraglutide]",Vd/F,[1],27.4 L
same,Vd/F,[1]; 0.6 mg,27 L
same,Vd/F,[1]; 1.2 mg,26 L
same,Vd/F,[1]; 1.8 mg,29.3 L
same,V z/F,"[2]; healthy volunteers and subjects with T2D, previous studies",11 to 17 L
same,CL/F,[2]; studies with healthy volunteers and subjects with T2D,1.2 L/h
